# Experimental data taken from ChEMBL document CHEMBL1126945, “Synthesis and evaluation of 3-modified 1D-myo-inositols as inhibitors and substrates of phosphatidylinositol synthase and inhibitors of myo-inositol uptake by cells” (1993).
# Assays:
# [1] = target: T1, CDP-diacylglycerol--inositol 3-phosphatidyltransferase (Mus musculus) (UniProt Q8VDP6); assay: Tested as substrate of phosphatidylinositol synthase in mouse brain by measuring percent CMP formation compared with myo-inositol tested at 5 mM; assay type: functional, tissue-based
# T1 sequence (whole entry): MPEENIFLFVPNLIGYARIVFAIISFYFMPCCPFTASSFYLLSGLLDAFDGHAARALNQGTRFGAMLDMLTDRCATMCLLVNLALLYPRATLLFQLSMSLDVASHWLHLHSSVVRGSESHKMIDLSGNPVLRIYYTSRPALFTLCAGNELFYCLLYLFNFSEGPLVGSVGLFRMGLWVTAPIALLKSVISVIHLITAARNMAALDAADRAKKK
# Procedure, shortened: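 Mouse brain microsomes (12-day-old mice; 900g then 12000g pellet) as PtdIns synthase source. 37 °C, 50 mM Tris-HCl pH 8.3, 48 mM MgCl₂, 0.5 mM CDP-dipalmitin, 0.25% Triton X-100, 5 mM analogue or myo-inositol, 0.5 mg microsomal protein. Stopped in linear phase with CHCl₃-MeOH; aqueous CMP read at 280 nm. Expressed as % of myo-inositol; averages of two or more determinations.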
# [2] = target: T1, CDP-diacylglycerol--inositol 3-phosphatidyltransferase (Mus musculus); assay: Tested for inhibition of phosphatidylinositol synthase from mouse brain at 5 mM
# Procedure, shortened: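 Mouse brain microsomal PtdIns synthase; incorporation of 0.5 mM myo-[2-³H]inositol into CHCl₃-soluble lipid at 37 °C with Tris-HCl pH 8.3, 48 mM MgCl₂, 0.5 mM CDP-dipalmitin, 0.25% Triton X-100, 5 mM analogue, 0.05 mg microsomal protein. Stopped at 20 min with HCl/MeOH and CHCl₃; organic phase scintillation counted. Averages of two or more determinations.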
# [3] = Michaelis-Menten constant was determined
# Rattus norvegicus [4] = species on record: Rattus norvegicus; assay: Tested for inhibition of myo-[3H]inositol uptake in F111 rat fibroblast cells at 5 mM; assay type: functional
# Procedure, shortened: (§1)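 F111 rat fibroblasts grown overnight on coverslips in inositol-free DMEM with 10% dialyzed calf serum and 10 μM myo-inositol, washed, then incubated 120 min at 37 °C, 5% CO₂ in Krebs-Ringer (HEPES pH 7.4) with 10 μM myo-[³H]inositol and 5 mM analogue. Washed, lysed in 1% SDS; radioactivity counted and normalised to BCA protein.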
# Rattus norvegicus [5] = species on record: Rattus norvegicus; assay: Tested for inhibition of myo-inositol uptake in F111 rat fibroblast cells at 5 mM; assay type: functional; procedure, shortened: as §1
Formation [1] [%],inhibition [2] [%],Km [3] [µM],SMILES,inhibition at 5000 µM (Rattus norvegicus [4]) [%],inhibition at 5000 µM (Rattus norvegicus [5]) [%]
7,37,–,O[C@@H]1[C@@H](O)[C@H](O)[C@@H](F)[C@@H](O)[C@H]1O,97,–
28,22,–,O[C@@H]1[C@H](F)[C@@H](O)[C@@H](O)[C@H](O)[C@@H]1O,–,–
1,30,–,O[C@@H]1[C@@H](O)[C@H](O)[C@@H](Cl)[C@@H](O)[C@H]1O,–,–

# Second part, the compound before the results:
SMILES,Formation [1] [%],inhibition [2] [%],Km [3] [µM],inhibition at 5000 µM (Rattus norvegicus [4]) [%],inhibition at 5000 µM (Rattus norvegicus [5]) [%]
[N-]=[N+]=N[C@@H]1[C@H](O)[C@H](O)[C@@H](O)[C@@H](O)[C@@H]1O,1,17,–,–,–
CO[C@@H]1[C@H](O)[C@@H](O)[C@@H](O)[C@H](O)[C@@H]1N=[N+]=[N-],0,10,–,–,–
O[C@@H]1[C@@H](O)[C@@H](O)[C@@H](S)[C@@H](O)[C@@H]1O,1.5,40,–,–,–
CO[C@H]1C[C@@H](O)[C@H](O)[C@H](O)[C@H]1O,0,28,–,–,–
O[C@H]1[C@H](O)[C@@H](O)[C@H](O)[C@@H](O)[C@H]1O,100,–,1500,–,–
N[C@H]1[C@@H](O)[C@H](O)[C@H](O)[C@@H](O)[C@H]1O,9,19,–,87,–
O[C@H]1[C@@H](O)[C@H](O)C[C@H](O)[C@@H]1O,6,9,–,–,80
O=C1[C@@H](O)[C@H](O)[C@@H](O)[C@H](O)[C@@H]1O,7,47,–,–,–
